Active and inactive are the calls of the source. No cut-off for these calls is given here. A value given as a limit tells only on which side of the number the result lay.

This is an account of results in ChEMBL document CHEMBL4334486 (J Med Chem, 2019).

Data set [1] relates to Pseudomonas aeruginosa. The experiment in a line: Antibiofilm activity against Pseudomonas aeruginosa PAO1 assessed as inhibition of biofilm formation incubated for 24 to 25 hrs at 50 uM by WST8 dye based Diggle-protocol method relative to control. Type of data set: functional. The gist of the method:
(§1)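 Modified Diggle microtiter method. Medium is 0.25% (w/v) nutrient broth no. 2 containing compound. PAO1 is grown overnight in LB, washed, and inoculated normalized to OD600 of 1. Plates are incubated humid for 24−25 h at 37 °C and washed twice with water. Wells are then stained for 3 h at 37 °C with 0.5 mM WST-8 plus 20 μM phenazine ethosulfate. Supernatant absorbance is read at 450 nm to give viable biofilm cells.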

In data set [2] the test system is Pseudomonas aeruginosa. As to the kind of experiment: Antibiofilm activity against Pseudomonas aeruginosa PAO1 assessed as inhibition of biofilm formation incubated for 24 to 25 hrs at 20 uM in presence of sub-inhibitory concentration of tobramycin by WST8 dye based Diggle-protocol method relative to control. Type of data set: functional, organism-based. The procedure, abridged: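 Diggle WST-8 biofilm method. PAO1 in 0.25% nutrient broth is exposed to compound at 20 μM mixed with tobramycin at 0.1 μM (subinhibitory). Incubation is 24−25 h at 37 °C. Washed wells are stained 3 h with 0.5 mM WST-8 and 20 μM phenazine ethosulfate. A450 of the supernatant is read.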

Data set [3] concerns Pseudomonas aeruginosa. The experiment in a line: Antibiofilm activity against Pseudomonas aeruginosa PAO1 assessed as inhibition of biofilm formation incubated for 8 hrs at 20 uM by crystal violet based O'Toole method relative to control. Type of data set: functional. The note with it: PAO1, 8 h. The procedure, abridged:
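O'Toole biofilm assay. PAO1 is grown in M63 minimal medium with 0.4% arginine and 1 mM MgSO4. Compound at 20 μM, or an equal volume of water as vehicle control, is added at inoculation. Incubation is 8 h at 37 °C. Growth is read at 550 nm on removed medium. Biofilm is stained with 0.1% crystal violet and quantified.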

The target of data set [4] is Fucose-binding lectin PA-IIL (Pseudomonas aeruginosa (strain ATCC 15692 / DSM 22644 / CIP 104116 / JCM14847 / LMG 12228 / 1C / PRS 101 / PAO1), UniProt Q9HYN5). As to the kind of experiment: Inhibition of Pseudomonas aeruginosa LecB by fluorescence polarization assay.
Data set [5] deals with Fucose-binding lectin PA-IIL (Pseudomonas aeruginosa (strain ATCC 15692 / DSM 22644 / CIP 104116 / JCM14847 / LMG 12228 / 1C / PRS 101 / PAO1)) (UniProt Q9HYN5). As to the kind of experiment: Potency index, ratio of IC50 for Me-alpha-D-mannoside to IC50 for test compound for inhibition of Pseudomonas aeruginosa LecB by fluorescence polarization assay.
Data set [6] concerns Pseudomonas aeruginosa. As to the kind of experiment: Antimicrobial activity against Pseudomonas aeruginosa PAO1 assessed as inhibition of bacterial growth under Mueller-Hinton conditions without iron supplementation. Type of data set: functional. The gist of the method:
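Ciprofloxacin and deferoxamine serve as controls. MIC is taken as the highest dilution with visually clear wells.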

The test system of data set [7] is Pseudomonas aeruginosa. The experiment in a line: Antimicrobial activity against siderophore-producing Pseudomonas aeruginosa PAO1 assessed as inhibition of bacterial growth at 0.125 to 128 ug/mL under iron-supplemented succinate minimal medium in the presence of 50 uM of FeCl3. Type of data set: functional, organism-based. The procedure, abridged:
(§2)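 Succinate minimal medium with FeCl3 at 8 μg/mL (50 μM), inoculated with the strain at 0.5 McFarland. Compound is added from 2-fold DMSO dilutions; DMSO alone is the growth control. Incubation is 24 h. OD600 gives growth, with cell-free baselines. Runs are at least duplicate, mean + SD; Mann−Whitney test, p<0.05.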

Data set [8] has as its system Pseudomonas aeruginosa. As to the kind of experiment: Induction of fluorescent pyoverdine-1 siderophore production in siderophore-producing Pseudomonas aeruginosa PAO1 at 0.125 to 128 ug/mL incubated for 24 hrs under iron-supplemented succinate minimal medium in the presence of 50 uM of FeCl3. Type of data set: functional, organism-based. The gist of the method:
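PAO1 in succinate minimal medium with 8 μg/mL (50 μM) FeCl3, compound from DMSO dilutions. Plates are incubated 24 h at 35 °C. Iron-free pyoverdine is read by absorbance at 405 nm and by fluorescence (excitation 400 nm, emission 447 nm), with cell-free baselines. Runs are in duplicate at least twice, mean + SD.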

Data set [9] deals with Pseudomonas aeruginosa. As to the kind of experiment: Antibiofilm activity against Pseudomonas aeruginosa PAO1 assessed as inhibition of biofilm formation incubated for 24 to 25 hrs at 20 uM by WST8 dye based Diggle-protocol method relative to control. Type of data set: functional. The procedure, abridged: as §1
In data set [10] the test system is Pseudomonas aeruginosa. As to the kind of experiment: Toxicity in Pseudomonas aeruginosa PAO1 incubated for 24 to 25 hrs at 20 uM in presence of sub-inhibitory concentration of tobramycin by WST8 dye based Diggle-protocol method relative to control. The note with it: in vivo. Type of data set: organism-based.
Data set [11] is described as follows: Toxicity in human CFBEdeltaF cells isolated from CF patient at 20 uM incubated for 24 hrs by LDH assay. Type of data set: cell-based. The gist of the method:
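CF bronchial epithelial CFBEΔF monolayers are treated with compound at 20 μM (water vehicle control) for 24 h. Cytotoxicity is measured as LDH released into the medium. Triton is the lysis reference.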

Data set [12] concerns the target Fucose-binding lectin PA-IIL (Pseudomonas aeruginosa (strain ATCC 15692 / DSM 22644 / CIP 104116 / JCM14847 / LMG 12228 / 1C / PRS 101 / PAO1)) (UniProt Q9HYN5). As to the kind of experiment: Potency index, ratio of IC50 for Me-alpha-L-fucoside to IC50 for test compound for inhibition of Pseudomonas aeruginosa LecB by fluorescence polarization assay.
For data set [13], the system named is Pseudomonas aeruginosa. As to the kind of experiment: Antimicrobial activity against siderophore-deficient Pseudomonas aeruginosa PAD07 in siderophore-deficient PAD07 assessed as inhibition of bacterial growth at 0.0625 to 128 ug/mL incubated for 24 hrs under iron-supplemented succinate minimal medium in the presence of 50 uM of FeCl3. Type of data set: functional, organism-based. The procedure, abridged:
as §2

For data set [14], the system named is Pseudomonas aeruginosa. The experiment in a line: Antibiofilm activity against Pseudomonas aeruginosa PAO1 assessed as inhibition of biofilm formation incubated for 8 hrs at 20 uM by crystal violet based O'Toole method relative to control.
For data set [15], the system named is Pseudomonas aeruginosa. As to the kind of experiment: Antimicrobial activity against Pseudomonas aeruginosa PAO1 assessed as inhibition of planktonic cells growth at >0.15 uM incubated for 24 to 25 hrs. Type of data set: functional, organism-based. The procedure, abridged:
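PAO1 inoculum from overnight LB culture, washed in 0.25% (w/v) nutrient broth no. 2, normalized to OD600 1 and added to the same broth containing the test compound. Incubation was 24−25 h at 37 °C in a humid environment. Planktonic growth was read from the supernatant: it was regrown in LB at 37 °C for 7−8 h and OD600 was compared with no-supernatant, or CFU were plated on LB agar.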

Fucose-binding lectin PA-IIL, sequence (Q9HYN5 whole entry): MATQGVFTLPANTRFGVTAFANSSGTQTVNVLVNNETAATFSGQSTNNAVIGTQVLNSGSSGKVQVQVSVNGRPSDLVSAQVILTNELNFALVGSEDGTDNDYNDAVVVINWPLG
Fucose-binding lectin PA-IIL (Pseudomonas aeruginosa (strain ATCC 15692 / DSM 22644 / CIP 104116 / JCM14847 / LMG 12228 / 1C / PRS 101 / PAO1)), sequence (Q9HYN5 as listed by the source): as the sequence (Q9HYN5 whole entry) above

Regarding `CC(C)(C)c1cc2c(OCCCn3cc(CN(O)C(=O)CCCCCn4cc(CO[C@H]5O[C@H](CO)[C@@H](O)[C@H](O)[C@@H]5O)nn4)nn3)c(c1)Cc1cc(C(C)(C)C)cc(c1OCCCn1cc(CN(O)C(=O)CCCCCn3cc(CO[C@H]4O[C@H](CO)[C@@H](O)[C@H](O)[C@@H]4O)nn3)nn1)Cc1cc(C(C)(C)C)cc(c1OCCCn1cc(CN(O)C(=O)CCCCCn3cc(CO[C@H]4O[C@H](CO)[C@@H](O)[C@H](O)[C@@H]4O)nn3)nn1)Cc1cc(C(C)(C)C)cc(c1OCCCn1cc(CN(O)C(=O)CCCCCn3cc(CO[C@H]4O[C@H](CO)[C@@H](O)[C@H](O)[C@@H]4O)nn3)nn1)C2`, in data set [1], the inhibition at 50 µM turned out to be 70%. Further, the inhibition result in data set [2] is “Active”. Moreover, the inhibition at 20 µM in data set [3] was found to be 84%; in [9], 83%. This molecule returned an IC50 in data set [4] of 664 nM. For the same molecule, in [5], the Ratio IC50 came to 236. Besides, the MIC in data set [6] is greater than 512 µg/mL. Also, the outcome in [7] was inactive. In addition, the results for the Activity result in [8], in [10] and in [11] were “Dose-dependent effect”, “Non-Toxic” and “Non-Toxic”, respectively.

In data set [4], `O=C(CCCCCn1cc(CO[C@H]2O[C@H](CO)[C@@H](O)[C@H](O)[C@@H]2O)nn1)NOCc1ccccc1` gave an IC50 of 146000 nM.

Regarding `C[C@@H]1O[C@@H](OCc2cn(CCCCCC(=O)N(O)Cc3cn(CCCOc4c5cc(C(C)(C)C)cc4Cc4cc(C(C)(C)C)cc(c4OCCCn4cc(CN(O)C(=O)CCCCCn6cc(CO[C@@H]7O[C@@H](C)[C@@H](O)[C@@H](O)[C@@H]7O)nn6)nn4)Cc4cc(C(C)(C)C)cc(c4OCCCn4cc(CN(O)C(=O)CCCCCn6cc(CO[C@@H]7O[C@@H](C)[C@@H](O)[C@@H](O)[C@@H]7O)nn6)nn4)Cc4cc(C(C)(C)C)cc(c4OCCCn4cc(CN(O)C(=O)CCCCCn6cc(CO[C@@H]7O[C@@H](C)[C@@H](O)[C@@H](O)[C@@H]7O)nn6)nn4)C5)nn3)nn2)[C@@H](O)[C@H](O)[C@@H]1O`, the inhibition result in [1] and in [14] was “inactive” each time. Besides, the inhibition at 20 µM in [3] was determined as 72%. In addition, the IC50 in data set [4] was determined as 249 nM. Moreover, the Ratio IC50 in data set [12] amounted to 3.37. The outcome in data set [13] and in data set [7] was inactive. For the same molecule, in [6], the MIC was greater than 512 µg/mL. The Activity result in data set [8] was “Dose-dependent effect”; in [11] it was “Non-Toxic”.

In the case of `CC(C)(C)c1cc2c(OCCCn3cc(CN(O)C(=O)CCCCCn4cc(CO[C@H]5O[C@H](CO)[C@@H](O)[C@H](O)[C@H]5O)nn4)nn3)c(c1)Cc1cc(C(C)(C)C)cc(c1OCCCn1cc(CN(O)C(=O)CCCCCn3cc(CO[C@H]4O[C@H](CO)[C@@H](O)[C@H](O)[C@H]4O)nn3)nn1)Cc1cc(C(C)(C)C)cc(c1OCCCn1cc(CN(O)C(=O)CCCCCn3cc(CO[C@H]4O[C@H](CO)[C@@H](O)[C@H](O)[C@H]4O)nn3)nn1)Cc1cc(C(C)(C)C)cc(c1OCCCn1cc(CN(O)C(=O)CCCCCn3cc(CO[C@H]4O[C@H](CO)[C@@H](O)[C@H](O)[C@H]4O)nn3)nn1)C2`, the inhibition at 20 µM in data set [3] amounted to 92%. Moreover, in [11], the Activity result is “Non-Toxic”.

For `NC[C@H]1O[C@H](O[C@H]2[C@H](O)[C@@H](O[C@H]3O[C@H](CO)[C@@H](O)[C@H](N)[C@H]3O)[C@H](N)C[C@@H]2N)[C@H](N)C[C@@H]1O`, in data set [15], the result was Active.

As to `C[C@@H]1O[C@@H](OCc2cn(CCCCCC(=O)NOCc3ccccc3)nn2)[C@@H](O)[C@H](O)[C@@H]1O`, in data set [4], the IC50 was determined as 500 nM. This counts as sub-micromolar.
